In brackets after ≈: the same amount, converted by molar mass. Activity calls are given as the source filed them. No cut-off for these calls is given here. Some results are limits rather than exact numbers.

Data set [1] has as its system Leishmania infantum. Nature of the data set: Antileishmanial activity against Leishmania infantum promastigotes. The class given is functional, organism-based.
Data set [2] concerns Trypanosoma cruzi. The data set is described as follows: Antitrypanosomal activity against of Trypanosoma cruzi epimastigotes. The data set is classed as functional, organism-based.
Data set [3] relates to Trypanosoma cruzi. Nature of the data set: Antitrypanosomal activity against of Trypanosoma cruzi epimastigotes at 25 uM. The data set is classed as functional.
Data set [4] is described as follows: Cytotoxicity against mouse J774.1 cells. The class given is toxicity, cell-based. Summed up:
(§1)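 Cytotoxicity (CC50) was measured on murine J774.1A macrophages. Selectivity index is CC50 divided by parasite IC50 (promastigote, epimastigote or axenic amastigote). Values are the mean of three independent experiments.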

For data set [5], the system named is Trypanosoma cruzi. Nature of the data set: Induction of ROS production in Trypanosoma cruzi epimastigotes in presence of Fe3+. The data set is classed as functional, organism-based. In short, it runs like this:
(§2)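 Oxidative stress in parasite cultures was read fluorometrically with the 2,7-dichlorodihydrofluorescein diacetate (DCFH-DA) probe against a negative-control culture, and was also run with metal cations present.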

Data set [6] concerns Trypanosoma cruzi. The data set is described as follows: Induction of ROS production in Trypanosoma cruzi epimastigotes in presence of Zn2+. The class given is functional, organism-based. In short, it runs like this:
as §2

In data set [7] the test system is Leishmania infantum. Nature of the data set: Induction of ROS production in Leishmania infantum promastigotes in presence of Fe3+. The class given is functional, organism-based. Summed up:
as §2

Data set [8] relates to Trypanosoma cruzi. Nature of the data set: Induction of ROS production in Trypanosoma cruzi epimastigotes in presence of Cu2+. The data set is classed as functional, organism-based. Summed up: as §2
For data set [9], the system named is Trypanosoma cruzi. The data set is described as follows: […] activity against Trypanosoma cruzi epimastigotes assessed as change in parasites in presence of iron(III). The class given is functional, organism-based. In short, it runs like this:
(§3)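 Parasite proliferation was run in the presence of copper(II), iron(III) or zinc(II) salts, each at 1 μM.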

The subject of data set [10] is Leishmania infantum. The data set is described as follows: Induction of ROS production in Leishmania infantum promastigotes in presence of Cu2+. The data set is classed as functional, organism-based. In short, it runs like this:
as §2

Data set [11] has as its system Leishmania infantum. The data set is described as follows: Induction of ROS production in Leishmania infantum promastigotes in presence of Zn2+. The data set is classed as functional, organism-based. Summed up:
as §2

A short description of data set [12]: Selectivity index, ratio of CC50 for mouse J774.1 cells to IC50 for Leishmania infantum amastigotes. The data set is classed as toxicity. The note with it: read-out: Ratio CC50/IC50. Summed up:
as §1

A short description of data set [13]: Selectivity index, ratio of CC50 for mouse J774.1 cells to IC50 for Leishmania infantum promastigotes. The class given is toxicity. The note with it: read-out: Ratio CC50/IC50. Summed up: as §1
Data set [14] deals with Trypanosoma cruzi. Nature of the data set: […] activity against Trypanosoma cruzi epimastigotes assessed as change in parasites in presence of zinc(II). The data set is classed as functional, organism-based. Summed up: as §3
The nature of data set [15]: Solubility of the compound by UV-Vis spectroscopy. The data set is classed as physicochemical. Summed up:
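Solubility in μM was determined by UV-Vis spectroscopy.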

Data set [16] can be described thus: Selectivity index, ratio of CC50 for mouse J774.1 cells to IC50 for Trypanosoma cruzi epimastigotes. The data set is classed as toxicity. The note with it: read-out: Ratio CC50/IC50. In short, it runs like this:
as §1

Data set [17] has as its system Leishmania infantum. The data set is described as follows: Antileishmanial activity against Leishmania infantum promastigotes assessed as decrease in IC50 in presence of zinc(II). The class given is functional, organism-based. In short, it runs like this:
as §3

Data set [18] concerns Leishmania infantum. Nature of the data set: Antileishmanial activity against Leishmania infantum promastigotes assessed as decrease in IC50 in presence of copper(II). The data set is classed as functional, organism-based. In short, it runs like this:
as §3

For data set [19], the system named is Trypanosoma cruzi. Nature of the data set: […] activity against Trypanosoma cruzi epimastigotes assessed as change in parasites in presence of copper(II). The class given is functional, organism-based. Summed up: as §3
The test system of data set [20] is Leishmania infantum. Nature of the data set: Antileishmanial activity against Leishmania infantum axenic amastigotes. The data set is classed as functional, organism-based.
Data set [21] relates to Leishmania infantum. The data set is described as follows: Antileishmanial activity against Leishmania infantum promastigotes assessed as decrease in IC50 in presence of iron(III). The class given is functional, organism-based. Summed up: as §3
Data set [22] deals with Trypanosoma cruzi. The data set is described as follows: Antitrypanosomal activity against of Trypanosoma cruzi epimastigotes assessed as increase in IC50 in presence of FA. The class given is functional.
Data set [23] has as its system Leishmania infantum. Nature of the data set: Antileishmanial activity against Leishmania infantum promastigotes assessed as increase in IC50 in presence of FA. The class given is functional.
Data set [24] concerns Trypanosoma cruzi. The data set is described as follows: Induction of ROS production in Trypanosoma cruzi epimastigotes by DCFH-DA staining based flow cytometry analysis. The data set is classed as functional, organism-based. Summed up: as §2
A general note: In flow cytometry, cells or beads pass a laser one at a time.

Data set [25] deals with Trypanosoma cruzi. The data set is described as follows: Antitrypanosomal activity against of Trypanosoma cruzi epimastigotes in presence of FA. The class given is functional, organism-based.
For data set [26], the system named is Leishmania infantum. Nature of the data set: Induction of NO production in Leishmania infantum promastigotes by Griess method. The class given is functional, organism-based. In short, it runs like this: (§4)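 NO production in parasite cultures was measured at three test concentrations, either 25, 50 and 100 μM or 1, 5 and 10 μM depending on the compound.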
For orientation: Nitrite, measured by Griess reagent, commonly stands in for NO production.

Data set [27] relates to Leishmania infantum. Nature of the data set: Induction of ROS production in Leishmania infantum promastigotes by DCFH-DA staining based flow cytometry analysis. The data set is classed as functional, organism-based. Summed up:
as §2

Data set [28] concerns Trypanosoma cruzi. The data set is described as follows: Induction of NO production in Trypanosoma cruzi epimastigotes by Griess method. The class given is functional, organism-based. Summed up:
as §4

Data set [29] deals with Leishmania infantum. Nature of the data set: Induction of NO production in Leishmania infantum promastigotes at highest concentration by Griess method. The class given is functional. In short, it runs like this:
as §4

Data set [30] deals with Trypanosoma cruzi. The data set is described as follows: Induction of NO production in Trypanosoma cruzi epimastigotes at highest concentration by Griess method. The class given is functional. In short, it runs like this:
as §4

In data set [31] the test system is Leishmania infantum. Nature of the data set: Antileishmanial activity against Leishmania infantum promastigotes in presence of FA. The class given is functional, organism-based.

A word on the IC50: it is the point on the concentration scale where inhibition reaches its midpoint. Regarding `Cc1ccc(-c2nc(NN)c3ccccc3n2)cc1`, the IC50 in data set [1] was determined as 1.2 µM; in data set [2], 18 µM.

In the case of `O=c1[nH]c(-c2ccc(Br)cc2)nc2ccccc12`, the half-inhibitory concentration (IC50) in data set [1] worked out at 6.89 µM; in data set [2], 19.8 µM.

For `O=c1[nH]c(-c2cccc(Cl)c2)nc2ccccc12`, the IC50 in data set [1] and in data set [2] was over 25 µM throughout.

As to `O=c1[nH]c(-c2cccc(Br)c2)nc2ccccc12`, the half-inhibitory concentration (IC50) in [1] and in data set [2] was over 25 µM in each case.

The term inhibition denotes the percentage by which the read-out fell short of the control. A higher inhibition goes with strong suppression. `NNc1nc(-c2cccc(Br)c2)nc2ccccc12` yielded an inhibition at 25 µM in data set [3] of 21.4%. Moreover, the IC50 was 21.1 µM in data set [1] and over 25 µM in [2].

As a reminder, the CC50 is the concentration giving 50% cytotoxicity. A low value points to greater toxicity to the cells. As a reminder, the solubility is the concentration that dissolves in the medium under given conditions. Read a high solubility as much dissolved substance. Turning to `O=[N+]([O-])c1ccc(/C=N/N=c2\[nH]c(-c3ccccc3)nc3ccccc23)o1`, the CC50 in data set [4] was 15.1 µM. Further, the outcome in [5], in data set [6], in [7], in data set [8], in data set [10] and in data set [11] was Active. The outcome in [17], in [18] and in data set [21] was Active. The outcome in [9], in [14] and in data set [19] was inactive. Also, the results for the half-maximal inhibitory concentration (IC50) in data set [1], in [20] and in data set [2] were 0.88 µM, 0.93 µM and 0.63 µM, respectively. For the same molecule, the selectivity ratio in data set [12] stood at 16.2; in data set [13], 17.1; in data set [16] it was 23.9. The molecule also showed a solubility in data set [15] of 7.99 µM (≈ 2.87 µg/mL).

`Fc1ccc(-c2nc3ccccc3/c(=N/N=C/c3ccco3)[nH]2)cc1` showed a CC50 in data set [4] of 119 µM. For the same molecule, the Activity in [22] is on record as 37%; in [23], 41%. Further, the outcome in data set [24], in data set [26], in data set [27] and in data set [28] was inactive. Moreover, the IC50 in data set [25] is 33.1 µM; in data set [1] it was 9.07 µM; in data set [20], 11.1 µM; in [2], 9.07 µM. Also, the figures for the selectivity ratio in [12], in [13] and in data set [16] were 10.7, 13.1 and 5.7, respectively. The solubility in data set [15] was 7.87 µM (≈ 2.62 µg/mL).

`NNc1nc(-c2ccccc2)nc2ccccc12` returned an inhibition at 25 µM in data set [3] of 42.7%. Also, the IC50 was 12.7 µM in data set [1] and over 25 µM in [2].

Consider `NNc1nc(-c2ccc(Cl)cc2)nc2ccccc12`, for which the Activity in [29] was over 4 µM; in data set [22], 42%; in data set [23], 31%; in [30], over 2 µM; in data set [26], “Dose-Dependent Effect”; in data set [28], “Dose-Dependent Effect”. In addition, the result in data set [24] and in [27] was inactive. The IC50 in data set [25] was 19.1 µM; in data set [1] it was 1.56 µM; in data set [31], 2.05 µM; in [2] it was 11.5 µM.

For `CC1CS(=O)(=O)CCN1/N=C/c1ccc([N+](=O)[O-])o1` (stereo not drawn) [NIFURTIMOX], the selectivity ratio in data set [16] turned out to be 36.3.

Consider `Oc1nc(-c2ccc(F)cc2)nc2ccccc12`, for which the Activity in data set [22] stood at 47%; in data set [23], 14%. Also, the IC50 in data set [25] was determined as 33.2 µM; in data set [1] it was 8.67 µM; in data set [31] it was 9.78 µM; in [2], 22.7 µM.

For the molecule `Cc1ccc(-c2nc3ccccc3c(=O)[nH]2)cc1`, the values for the IC50 in data set [1] and in [2] were 5.23 µM and over 25 µM, respectively.

As for `NNc1nc(-c2cccc(Cl)c2)nc2ccccc12`, in data set [3], the inhibition at 25 µM was 38%. The values for the IC50 in data set [1] and in data set [2] were 4.55 µM and over 25 µM, respectively.

As to `O=[N+]([O-])c1ccc(/C=N/N=c2\[nH]c(-c3cccc(Br)c3)nc3ccccc23)o1`, the IC50 in data set [1] and in data set [2] was over 25 µM in each case. The molecule further yielded a solubility in [15] of 5.67 µM (≈ 2.48 µg/mL).

Turning to `O=[N+]([O-])c1ccc(/C=N/N=c2\[nH]c(-c3ccc(Cl)cc3)nc3ccccc23)o1`, the 50% inhibitory concentration (IC50) in [1] and in data set [2] was over 25 µM each time. This molecule also showed a solubility in [15] of 3.21 µM (≈ 1.26 µg/mL).

In data set [4], `CCCCCCCCCCCCCCCCOP(=O)([O-])OCC[N+](C)(C)C` [MILTEFOSINE] showed a CC50 of 89.2 µM. Moreover, the half-maximal inhibitory concentration (IC50) in data set [1] stood at 10.1 µM; in data set [20], 8.69 µM. The selectivity ratio stood at 10.1 in data set [12] and 8.9 in data set [13].

As to `O=c1[nH]c(-c2ccc(Cl)cc2)nc2ccccc12`, the values for the Activity in data set [22] and in [23] were 34% and 27%, respectively. For the same molecule, the result in [24], in [26], in data set [27] and in data set [28] was inactive. The 50% inhibitory concentration (IC50) in [25] was determined as 24.2 µM; in data set [1] it was 4.88 µM; in [31] it was 6.22 µM; in [2], 18.1 µM.

Consider `Cc1ccc(-c2nc3ccccc3/c(=N/N=C/c3ccc([N+](=O)[O-])o3)[nH]2)cc1`, for which the IC50 in data set [1] and in [2] was over 25 µM each time. Besides, the concentration in solution in data set [15] (solubility) was 7.23 µM (≈ 2.7 µg/mL).

For `NNc1nc(-c2ccc(F)cc2)nc2ccccc12`, the IC50 in data set [1] came out at 5.01 µM; in [2], 17.9 µM.

Regarding `O=[N+]([O-])c1ccc(/C=N/N=c2\[nH]c(-c3ccc(Br)cc3)nc3ccccc23)o1`, the IC50 in data set [1] and in [2] was over 25 µM throughout. Also, the concentration in solution in [15] (solubility) was 2.67 µM (≈ 1.17 µg/mL).

Regarding `NNc1nc(-c2ccc(Br)cc2)nc2ccccc12`, the Activity in data set [22] came out at 48%; in [23], 33%. Also, the IC50 is 25.2 µM in [25], 2.13 µM in [1], 2.83 µM in data set [31] and 14.3 µM in [2].
